Assay results: ChEMBL document CHEMBL3526065, “Metabolism of [6]-shogaol in mice and in cancer cells” (Drug Metab Dispos, 2012)

How the values were obtained:
HCT-116 [1] = assay: Induction of apoptosis in human HCT116 cells assessed as apoptotic cells at 80 uM after 24 hrs by TUNEL assay; format: functional
Procedure, shortened: (§1)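 HCT-116 or H-1299 cells seeded at 1.0 × 10⁵/well, after 24 h exposed for 24 h to compound (10–80 μM) or DMSO control. Cells were proteinase K-pretreated, formaldehyde-fixed, and slide-mounted for peroxidase TUNEL staining. Ten fields per slide counted at 400×; brown-nucleus cells given as percentage of total cells; mean ± S.E., n = 10.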

NCI-H1299 [2] = assay: Induction of apoptosis in human H1299 cells assessed as apoptotic cells at 40 uM after 24 hrs by TUNEL assay; format: functional; procedure, shortened: as §1
NCI-H1299 [3] = assay: Induction of apoptosis in human H1299 cells assessed as apoptotic cells at 80 uM after 24 hrs by TUNEL assay; format: functional; procedure, shortened: as §1
[4] = Drug level in C57BL/6J mouse feces treated with [6]-shogaol at 200 mg/kg, po by HPLC-ECD analysis relative to control; format: ADME, organism-based; set-up: dose 200 mg/kg, route oral; conditions: in vivo
Procedure, shortened: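 Female C57BL/6J mice gavaged once with 200 mg/kg in corn oil, or corn oil alone (n = 5 each). 24-h feces collected in metabolic cages. Feces extracted by sonication 90 min in MeOH/H2O (50/50) + 0.1% acetic acid, centrifuged, diluted fivefold. Analysed by HPLC with electrochemical array detection (Gemini C18, phosphate/acetonitrile/THF gradient), compared against vehicle controls.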

[5] = Cytotoxicity against human H1299 cells assessed as growth inhibition after 24 hrs by MTT assay; format: functional, cell-based; conditions: NCI-H1299, 24 h
Procedure, shortened: (§2)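 Cells seeded at 3000/well, attached 24 h at 37°C, then exposed to test agents (0–80 μM, 0.1% DMSO final) for 24 h in McCoy's 5A with 10% FBS. Medium replaced with 2.41 mM MTT for 3 h at 37°C; formazan dissolved in DMSO, absorbance 550 nm. Viability as percentage of DMSO control; mean ± S.D., n = 6.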

[6] = Drug level in human H1299 cells treated with 10 uM [6]-shogaol after 24 hrs by HPLC-ECD analysis; format: ADME, cell-based; conditions: nci-h1299, 24 h
Procedure, shortened: (§3)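 Cells (1.0 × 10⁶) attached 24 h in six-well plates, then exposed to 10 μM final in McCoy's 5A with 10% FBS. Extracted with equal volume acetonitrile, diluted 5-fold, analysed by HPLC with electrochemical detection.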

[7] = Drug level in mouse CL-13 cells treated with 10 uM [6]-shogaol after 24 hrs by HPLC-ECD analysis; format: ADME, cell-based; conditions: cl-13, 24 h; procedure, shortened: as §3
HCT-116 [8] = assay: Induction of apoptosis in human HCT116 cells assessed as apoptotic cells at 40 uM after 24 hrs by TUNEL assay; format: functional; procedure, shortened: as §1
[9] = Cytotoxicity against human HCT116 cells assessed as growth inhibition after 24 hrs by MTT assay; format: functional, cell-based; conditions: HCT-116, 24 h; procedure, shortened: as §2
HT-29 = assay: Drug level in human HT-29 cells treated with 10 uM [6]-shogaol by HPLC-ECD analysis; format: ADME, cell-based; procedure, shortened: as §3
[10] = Drug level in human HCT116 cells treated with 10 uM [6]-shogaol after 24 hrs by HPLC-ECD analysis; format: ADME, cell-based; conditions: hct-116, 24 h; procedure, shortened: as §3
[11] = Drug level in mouse CL-13 cells treated with 10 uM [6]-shogaol by HPLC-ECD analysis; format: ADME, cell-based; procedure, shortened: as §3
[12] = Antioxidant activity assessed as DPPH radical scavenging activity; format: physicochemical

CCCCCCCC(O)CCc1ccc(O)c(OC)c1 (centres undefined)
Activity (HCT-116 [1]): 16.9%
Activity (NCI-H1299 [2]): 7.4%
Activity (NCI-H1299 [3]): 15.4%
Drug excretion [4]: metabolite_detected
IC50 [5]: 77.7 µM
Drug metabolism [6]: metabolite_detected
Drug metabolism [7]: metabolite_detected
Activity (HCT-116 [8]): 9.6%
IC50 [9]: 82.2 µM
Drug metabolism (HT-29): metabolite_detected
Drug metabolism [10]: metabolite_detected
Drug metabolism [11]: metabolite_detected

CCCCCCC[C@H](O)CC(=O)CCc1ccc(O)c(OC)c1
IC50 [12]: 20 µM

CCCCCCCC(=O)CCc1ccc(O)c(OC)c1
Activity (HCT-116 [1]): 21.1%
Activity (NCI-H1299 [2]): 8.3%
Activity (NCI-H1299 [3]): 19.4%
Drug excretion [4]: metabolite_detected
IC50 [5]: 66.5 µM
Drug metabolism [6]: metabolite_detected
Activity (HCT-116 [8]): 12.9%
IC50 [9]: 84 µM
Drug metabolism (HT-29): metabolite_detected
Drug metabolism [10]: metabolite_detected

CCCCCC(CC(=O)CCc1ccc(O)c(OC)c1)SCC(NC(C)=O)C(=O)O (centres undefined)
Drug excretion [4]: metabolite_detected

CCCCC/C=C/C(O)CCc1ccc(O)c(OC)c1 (centres undefined)
Drug excretion [4]: metabolite_detected
Drug metabolism [10]: metabolite_detected

CCCCCC(CC(=O)CCc1ccc(O)c(OC)c1)OC (centres undefined)
Drug excretion [4]: metabolite_detected

CCCCCC(CC(O)CCc1ccc(O)c(OC)c1)SCC(N)C(=O)NCC(=O)O (centres undefined)
Drug excretion [4]: metabolite_detected

CCCCCC(CC(O)CCc1ccc(O)c(OC)c1)SCC(NC(C)=O)C(=O)O (centres undefined)
Drug excretion [4]: metabolite_detected
